In brackets after ≈: the same amount, converted by molar mass. Activity calls are given as the source filed them. The calls are words filed in the database; no cut-off is given here. Some results are limits rather than exact numbers.

The record followed here is ChEMBL document CHEMBL1155043, “Complexation of the anti-Trypanosoma cruzi drug benznidazole improves solubility and efficacy” (J Med Chem, 2008).

Data set [1] deals with Trypanosoma cruzi. Put plainly: Antitrypanosomal activity against bloodstream trypomastigote of Trypanosoma cruzi Y assessed as number of motile forms after 1 hr by hemocytometer. The class given is functional, organism-based. In outline: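 Bloodstream trypomastigotes (Y strain) taken from mice at peak parasitemia, resuspended to 1.0 × 10^6/mL. Triplicate wells with compound in PBS at 0.1, 0.25, 0.5 and 1.0 mM, 37 °C, 5% CO2, 1 h. Motile forms counted by hemocytometer; % trypanocidal activity = [1 - (LDt/LCt)] × 100 against untreated wells.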

A further data set deals with V79. Put plainly: Cytotoxicity against chinese hamster V79 cells. The class given is cell-based. The settings on record: Cricetulus griseus.
Data set [2] deals with Trypanosoma cruzi. Nature of the data set: Antiproliferative activity against Trypanosoma cruzi Y epimastigotes assessed as number of motile forms at 0.1 mM after 1 hr by hemocytometer. The class given is functional. The settings on record: read-out: GI. In a few lines:
(§1)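 Y strain epimastigotes grown in Schneider's medium with 20% fetal calf serum, taken in exponential phase, PBS-washed, resuspended to 2.0 × 10^6/mL. Plated in triplicate with compound diluted in PBS, incubated at 37 °C, 5% CO2. Motile forms counted by hemocytometer; % growth inhibition = {1 - [(LDt - LDt0)/(LCt - LCt0)]} × 100 against untreated wells.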

Data set [3] has as its system Trypanosoma cruzi. Put plainly: Antiproliferative activity against Trypanosoma cruzi Y epimastigotes assessed as number of motile forms at 0.5 mM after 1 hr by hemocytometer. The class given is functional. As to conditions: read-out: GI. In outline:
as §1

The subject of data set [4] is Trypanosoma cruzi. Put plainly: Antiproliferative activity against Trypanosoma cruzi Y epimastigotes assessed as number of motile forms at 1 mM after 1 hr by hemocytometer. The settings on record: read-out: GI. The class given is functional. In a few lines:
as §1

The test system of data set [5] is Trypanosoma cruzi. Put plainly: Antiproliferative activity against Trypanosoma cruzi Y epimastigotes assessed as number of motile forms at 0.1 mM after 4 hrs by hemocytometer. As to conditions: read-out: GI. The class given is functional. In outline: as §1
In data set [6] the test system is Trypanosoma cruzi. Nature of the data set: Antiproliferative activity against Trypanosoma cruzi Y epimastigotes assessed as number of motile forms at 0.5 mM after 4 hrs by hemocytometer. As to conditions: read-out: GI. The class given is functional. In outline: as §1
Data set [7] concerns Trypanosoma cruzi. Put plainly: Antiproliferative activity against Trypanosoma cruzi Y epimastigotes assessed as number of motile forms at 1 mM after 4 hrs by hemocytometer. As to conditions: read-out: GI. The class given is functional. In outline: as §1
Data set [8] deals with Trypanosoma cruzi. Nature of the data set: Antiproliferative activity against Trypanosoma cruzi Y epimastigotes assessed as number of motile forms at 0.1 mM after 24 hrs by hemocytometer. The class given is functional. As to conditions: read-out: GI. In outline: as §1
Data set [9] relates to Trypanosoma cruzi. Nature of the data set: Antiproliferative activity against Trypanosoma cruzi Y epimastigotes assessed as number of motile forms at 0.5 mM after 24 hrs by hemocytometer. The class given is functional. As to conditions: read-out: GI. In outline:
as §1

In data set [10] the test system is Trypanosoma cruzi. Nature of the data set: Antiproliferative activity against Trypanosoma cruzi Y epimastigotes assessed as number of motile forms at 1 mM after 24 hrs by hemocytometer. The class given is functional. The settings on record: read-out: GI. In a few lines:
as §1

Data set [11] has as its system Trypanosoma cruzi. Nature of the data set: Antitrypanosomal activity against Trypanosoma cruzi Y epimastigotes assessed as number of motile forms after 24 hrs by hemocytometer. The class given is functional, organism-based. In outline:
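Y strain epimastigotes in Schneider's medium with 20% FCS, exponential phase, PBS-washed, 2.0 × 10^6/mL. Triplicate wells with compound in PBS at 0.1, 0.25, 0.5 and 1.0 mM, 37 °C, 5% CO2, 24 h. Motile forms counted by hemocytometer; IC50 taken as 50% antiproliferative activity. Mean ± SEM, n = 3.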

In data set [12] the test system is Trypanosoma cruzi. Put plainly: Antitrypanosomal activity against Trypanosoma cruzi Y infected in Swiss mouse assessed as survivality at 100 nmol/kg, ip after 15 consecutive days. The class given is functional, organism-based. In a few lines: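 Female Swiss mice, 5-6 weeks old, groups of six, infected ip with 1.0 × 10^3 Y strain bloodstream trypomastigotes. Treated ip in 100 µL PBS daily for 15 consecutive days. Controls were untreated or PBS-only infected mice. Survival followed up to 120 days.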

Data set [13] concerns Trypanosoma cruzi. Put plainly: Antitrypanosomal activity against Trypanosoma cruzi Y infected in Swiss mouse assessed as decrease in parasitemia at 385 umol/kg, po after 15 consecutive days. The class given is functional, organism-based.
Data set [14] concerns Trypanosoma cruzi. Nature of the data set: Antitrypanosomal activity against Trypanosoma cruzi Y infected in Swiss mouse assessed as survivality at 385 umol/kg, po for 1 day after 15 days. The class given is functional. In outline:
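Female Swiss mice, 5-6 weeks old, infected intraperitoneally with 1.0 × 10^3 Y-strain bloodstream trypomastigotes. A single oral dose in PBS was given only on the first day after infection. Groups of six, with infected controls. Survival was followed, and parasitemia was counted as motile trypomastigotes in 5 µL tail blood.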

The nature of data set [15]: Aqueous solubility at pH 6.5. The class given is physicochemical. In outline:
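Solubility measured in a bio-relevant medium simulating fasted proximal small intestine: 3 mM sodium taurocholate, 0.75 mM lecithin, KH2PO4, KCl, pH 6.5, 37 °C. Excess compound stirred 24 h in 5 mL, filtered through 0.45 µm, diluted, and quantified by UV-vis at 323 nm (ε = 4.5 × 10^3 M-1 cm-1), in triplicate.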

The test system of data set [16] is Trypanosoma cruzi. Put plainly: Antitrypanosomal activity against Trypanosoma cruzi Y infected in Swiss mouse assessed as survivality at 385 umol/kg, po after 15 consecutive days. The class given is functional. In outline: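 Female Swiss mice, 5-6 weeks old, infected intraperitoneally with 1.0 × 10^3 Y-strain bloodstream trypomastigotes from an infected mouse. Oral dosing once daily in PBS for 15 consecutive days. Groups of six; untreated or PBS-only infected controls. Parasitemia counted as motile trypomastigotes in 5 µL tail blood, and survival of the treated animals recorded.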

For orientation: IC50 means the concentration needed to halve the response being measured. A word on the solubility: it is the concentration that dissolves in the medium under given conditions. For the compound `O=C(Cn1ccnc1[N+](=O)[O-])NCc1ccccc1` [BENZNIDAZOLE], the IC50 is more than 1 mM in the data set on Trypanosoma cruzi [1], 2 mM in the data set on V79 and more than 1 mM in the data set on Trypanosoma cruzi [11]. For the same compound, the figures for the inhibition of growth at 100 µM in the data set on Trypanosoma cruzi [2], in the data set with Trypanosoma cruzi [5] and in the data set on Trypanosoma cruzi [8] were 0%, 11% and 15%, respectively. The inhibition of growth at 500 µM with Trypanosoma cruzi [3] stood at 0%; with Trypanosoma cruzi [6], 15%; with Trypanosoma cruzi [9], 26%. Also, the inhibition of growth at 1000 µM in the data set on Trypanosoma cruzi [4] was 7%; in the data set on Trypanosoma cruzi [7] it was 24%; in the data set on Trypanosoma cruzi [10], 31%. Further, the result in the data set with Trypanosoma cruzi [12] was inactive. Further, the result with Trypanosoma cruzi [13] was Active. Further, the survival at 385 µmol/kg stood at 20% in the data set with Trypanosoma cruzi [14] and 100% with Trypanosoma cruzi [16]. The amount in solution in data set [15] (solubility) came to 400 µg/mL (≈ 1540 µM).
